Screening data: PubChem, Sanford-Burnham Center for Chemical Genomics
Sampled rows, rich in hits. Any-hit rate of the full collection: about 1.8%.
697 NFkB inh: inhibitors of the PMA/ionomycin-induced NF-kB reporter in 697 B cells | inhibition, % at 4 µM | AID 435022 | 697 B-cell NF-kB luciferase reporter, 16 h | 330,000 compounds, 0.33% hits; in the data active = inhibition above about 35%
CRFBP-R2 block: blocks CRF-induced signaling of the CRF-BP/CRF-R2 complex. HEK293 CRF-R2/CRF-BP, CRF-induced calcium fluorescence. inhibition, % at 11.8 µM. 350,000 compounds, 0.59% hits;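 active = inhibition of the ligand-induced calcium signal above about 50% at the single tested concentration, limit read from the data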
Jurkat NFkB inh: inhibitors of the PMA/ionomycin-induced NF-kB reporter in Jurkat cells; PMA/ionomycin-induced NF-kB luciferase reporter, luminescence; inhibition, % at 4 µM; 330,000 compounds, 0.53% hits; in the data active = inhibition above about 50%
CHOP UPR activ: apoptotic UPR (CHOP) activation. CHO-CHOP luciferase reporter, luminescence; percent of tunicamycin response over DMSO baseline. activation, % at 10 µM. 330,000 compounds, 0.34% hits. AID 449763;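 active = at 10 µM dose, activation of 40% or more, normalized to positive control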
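System: CHO CHOP reporter cells. Amount: 500 cells per well. Buffer or medium: F12 medium, 10% FBS. Compound dosing: one dose, 10 µM in 0.5% DMSO. Incubation: 6 h compound exposure at 37 °C after overnight seeding. Technique: Steady-Glo luciferase luminescence. Benchmarks: tunicamycin and DMSO controls.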
UPR XBP1 act: activators of adaptive arm of unfolded protein response (XBP1) | CHO-XBP1 luciferase reporter, IRE1-XBP1 UPR activation, luminescence; percent of tunicamycin response, DMSO as zero | activation, % at 20 µM | 330,000 compounds, 0.33% hits;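 active = versus positive control, 20 µM dose yields 30% or more activation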
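Material: CHO cell line with stable XBP1 luciferase reporter; buffer or medium: F12 medium containing 10% fetal bovine serum; compound: single point, 20 µM final compound, 1% DMSO; incubation: 6 h treatment, 37 °C; measured by: glow luminescence from Steady-Glo reagent; evaluation: activation, % of tunicamycin; control set: tunicamycin high, DMSO low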
Jurkat NFkB conf: lowers PMA/ionomycin-induced NF-kB signal in Jurkat cells; shares compounds with Jurkat NFkB inh; Jurkat NF-kB luciferase, 16 h; inhibition, % at 4 µM; 2,700 compounds, 27% hits;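 active = inhibition reaching about 45% at 4 µM in either replicate, limit read from the data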
A number is an active result; n = inactive; x = not tested or not shown.

SMILES | 697 NFkB inh | CRFBP-R2 block | Jurkat NFkB inh | CHOP UPR activ | UPR XBP1 act | Jurkat NFkB conf
COc1ccc(CCC(=O)NC2CCCc3ccccc32)cc1OC (centres undefined) | n | n | n | n | n | x
N#Cc1ccsc1NC(=O)c1ccc2ncsc2c1 | x | n | x | x | x | x
CN(C(=O)COC(=O)CNC(=O)c1sc2ccccc2c1Cl)C1CCS(=O)(=O)C1 (centres undefined) | n | n | n | n | n | x
COc1ccccc1CNC(=O)COC(=O)/C=C/c1ccc2c(c1)OCO2 | n | n | n | n | n | x
Cc1ccc(C2=NNC(c3cccc(F)c3)S2)cc1 (centres undefined) | n | n | n | n | n | n
Cc1ccc(CN2CCCCC2C(=O)Nc2ccc(Oc3cccnc3)cc2)o1 (centres undefined) | n | n | 69 | n | n | n
Cc1cc(C)cc(NS(=O)(=O)c2ccc(-c3cnc(C4CC4)o3)cc2)c1 | n | n | 56 | n | n | 55
Brc1ccc2c(c1)CN1CCCC1=N2 | n | n | 73.5 | n | n | n
CC(=O)N1CC(C)Oc2ccc(S(=O)(=O)Nc3ccc(Cl)cn3)cc21 (centres undefined) | n | n | n | n | n | x
Cn1c(CNC(=O)c2ccc(Cl)cc2)nnc1SCC(=O)N1CCOCC1 | n | n | n | n | n | x
CCCc1cc(=O)[nH]c(SCC(=O)N2c3ccccc3NC(=O)C2(C)C)n1 | n | n | n | n | n | x
COc1ccc(N(CC(=O)Nc2ccc3c(c2)OCO3)S(=O)(=O)c2ccc(F)cc2)cc1 | n | n | n | n | n | x
O=C(c1ccc(F)cc1F)C1CCN(c2ccc([N+](=O)[O-])cn2)CC1 | n | n | 86 | n | n | n
Cc1ccc2oc(-c3ccc(C)c(NC(=S)NC(=O)c4cccs4)c3)nc2c1 | n | n | n | n | n | n
O=C(Nc1nc(-c2cc(F)ccc2F)cs1)c1ccccn1 | n | n | n | n | n | x
Cc1ccnc(NC(=S)NC(=O)c2cccs2)c1 | n | n | n | n | n | n
CS(=O)(=O)c1ccc(N2CCN(S(=O)(=O)c3cccs3)CC2)c([N+](=O)[O-])c1 | n | n | n | n | n | x
CN1/C(=C/c2cccc[n+]2C)Sc2ccccc21 | n | n | 71 | n | n | n
COC(=O)C1(C)NC(c2ccc(OC)cc2)C2C(=O)N(c3ccccc3)C(=O)C21 (centres undefined) | n | n | n | n | n | x
CCN1/C(=C/c2cccc[n+]2C)Sc2ccc(OC)cc21 | n | n | 72 | n | n | n
CCOC(=O)C1CCCC12Nc1cccc3cccc(c13)N2 (centres undefined) | x | n | x | x | x | x
COc1cc(C(=O)Nc2ccc3c(c2)CCN3C(C)=O)cc(OC)c1OC | n | n | 67.7 | n | n | n
CCc1cc(C(=O)N2CCCC(C(=O)c3ccc(Oc4ccccc4)cc3)C2)n(C)n1 (centres undefined) | n | n | n | n | n | x
Cc1noc(C)c1COc1cccc(C(=O)OCC(=O)N2CC(=O)Nc3ccccc32)c1 | n | n | 58 | n | n | n
O=C(CSc1nnc(-c2ccc(Br)cc2)o1)Nc1cccc(C(=O)O)c1 | n | n | 75 | n | n | n
SMILES | 697 NFkB inh | CRFBP-R2 block | Jurkat NFkB inh | CHOP UPR activ | UPR XBP1 act | Jurkat NFkB conf
Cc1cccc(NS(=O)(=O)c2ccc(-c3cnc(C4CC4)o3)cc2)c1C | n | n | 60 | n | n | 66
Cc1ccc(Cn2c(C(C)Nc3nc(-c4ccc(Cl)c([N+](=O)[O-])c4)cs3)nc3cc(C(F)(F)F)ccc32)cc1 (centres undefined) | n | n | n | n | n | x
CCN1CCN(c2cc(C)c3cc(NC(=O)c4ccc(OC)c(OC)c4)ccc3n2)CC1 | n | n | 57 | n | n | n
CC1CN(C(=O)COC(=O)c2ccc(C#N)cc2)CC(C)O1 (centres undefined) | n | n | n | n | n | x
CCCCN(C(=O)C1CSC2(C)CCC(=O)N12)c1c(N)n(CC(C)C)c(=O)[nH]c1=O (centres undefined) | n | n | n | n | n | x
CC(=O)c1ccc[n+](CC(=O)NC(C)c2ccccc2)c1 (centres undefined) | n | n | n | n | n | x
Cc1ccc(NC(=O)COC(=O)Cc2ccsc2)c(C)c1 | n | n | n | n | n | x
CSc1cccc(N2CC(C(=O)N(CC(C)C)c3c(N)n(Cc4ccccc4)c(=O)[nH]c3=O)CC2=O)c1 (centres undefined) | n | n | n | n | n | x
CNc1ccccc1C(C)(C)c1cc(-c2cccc(OC)c2)no1 | n | n | 51 | n | n | n
CC(=O)C[C@@H](O)CC(=O)[C@@H]1OC(=O)CCCCCCCCc2ccccc21 | n | n | n | n | n | x
CC(=O)c1sc2c(c1OC(=O)c1ccc(Cl)cc1)c(=O)n(-c1ccccc1)c(=S)n2-c1ccccc1 | x | n | x | x | x | x
COc1cc(S(=O)(=O)N2CCOCC2)ccc1NC(=O)COC(=O)c1ccc(Cl)nc1 | n | n | n | n | n | x
COc1ccc(C(=O)N(C)Cc2cnn(Cc3ccccc3)c2)cc1S(=O)(=O)N1CCOCC1 | n | n | 54 | n | n | n
Cc1noc(C)c1COc1ccccc1C(=O)N1CCN(c2cccc(C(F)(F)F)c2)CC1 | n | n | 55 | n | n | n
CCc1cc2c(=O)n(Cc3ccco3)c(SCc3c(C)noc3C)nc2s1 | n | n | 55 | n | n | n
CCOC(=O)Nc1nc(-c2ccccc2)c(C(=O)c2ccc(Cl)cc2)s1 | n | n | 54 | n | n | 55
Fc1ccc(CSc2ccc3nnc(-c4cccs4)n3n2)cc1 | n | n | n | n | n | x
CC(C)n1nnnc1SCC(=O)Nc1ccccc1F | n | n | n | n | n | x
COc1ccc(S(=O)(=O)N2CCN(C(=O)CN3C(=O)NC4(CCCC4)C3=O)CC2)cc1 | n | n | n | n | n | x
Cc1nc(C)c(C(=O)Nc2cccc(F)c2)s1 | n | n | n | n | n | x
Cc1ccc(CN2CC(C(=O)NCC(=O)Nc3c(C)cccc3C)CC2=O)cc1 (centres undefined) | n | n | n | n | n | x
CC(=O)Nc1ccc(C=C(C#N)c2ccc(C)cc2)cc1 | x | n | x | x | x | x
CC(=O)c1sc2c(c1OC(=O)c1ccc(Cl)cc1Cl)c(=O)n(-c1ccccc1)c(=S)n2-c1ccccc1 | n | n | 69 | n | n | 87
COc1cc(OC)c(OC)cc1CNC(=O)c1ccc(COc2ccccc2)cc1 | n | n | n | n | n | x
Cc1ccc(NC(=O)COC(=O)C2CCC2)cc1S(=O)(=O)N1CCOCC1 | n | n | n | n | n | x
CC1=CC(C)(C)N(S(=O)(=O)c2ccc(C)cc2)c2cc(C)ccc21 | n | n | 50 | n | n | 53
O=C(Nc1ccc(-c2cn3ccccc3n2)cc1)c1ccc(Cl)cc1 | n | n | n | n | n | x
CCNc1nc(C#N)nc2c1ncn2-c1cc(F)cc(F)c1 | n | n | n | n | n | x
COc1ccccc1Nc1c2c(nc3ccccc13)CCC2 | n | n | 52 | n | n | n
CCn1c(SCc2c(Cl)cccc2Cl)nc2nc3c(cc2c1=O)CCCC3 | n | n | 55 | n | n | n
